Test results as given in article PMC11316633 (European journal of medicinal chemistry, 2024).
Where two headings read alike, the source gives them in different places.

Legend:
CDK7/Cyclin H/MNAT1 = CDK7/Cyclin H/MNAT1 (Homo sapiens, UniProt P50613); assay: Adapta Eu kinase assay; type: biochemical
Procedure, shortened: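 CDK7/Cyclin H/MNAT1 complex tested by an outside contract service in Adapta Eu format, with ATP at its Km concentration.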

CDK7 = CDK7 (Homo sapiens, UniProt P50613); assay: Immunoblot analysis of CDK7 degradation in Jurkat cells; type: cell-based; conditions: Jurkat cells, 1 μM, 16 h, Western blot
Chain of CDK7 (P50613 2-346 limits assumed): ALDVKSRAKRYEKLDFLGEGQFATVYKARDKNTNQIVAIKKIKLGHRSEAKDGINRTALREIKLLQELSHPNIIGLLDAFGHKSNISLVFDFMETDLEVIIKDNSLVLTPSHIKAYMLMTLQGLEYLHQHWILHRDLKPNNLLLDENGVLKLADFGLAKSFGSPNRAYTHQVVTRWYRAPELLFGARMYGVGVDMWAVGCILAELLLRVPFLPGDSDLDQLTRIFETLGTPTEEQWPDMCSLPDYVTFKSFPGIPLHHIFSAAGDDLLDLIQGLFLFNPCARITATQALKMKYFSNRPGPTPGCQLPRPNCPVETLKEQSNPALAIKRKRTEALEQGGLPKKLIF
Chain of CDK7 (P51946 whole entry partner): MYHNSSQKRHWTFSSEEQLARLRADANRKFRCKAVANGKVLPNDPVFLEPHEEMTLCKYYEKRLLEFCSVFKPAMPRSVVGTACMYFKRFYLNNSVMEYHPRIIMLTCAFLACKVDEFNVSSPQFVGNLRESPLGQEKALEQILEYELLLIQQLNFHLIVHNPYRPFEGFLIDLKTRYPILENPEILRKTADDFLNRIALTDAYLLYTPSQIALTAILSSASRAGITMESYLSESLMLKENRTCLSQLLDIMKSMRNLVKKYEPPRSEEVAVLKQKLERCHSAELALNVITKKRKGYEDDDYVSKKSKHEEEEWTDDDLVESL
Chain of CDK7 (P51948 whole entry partner): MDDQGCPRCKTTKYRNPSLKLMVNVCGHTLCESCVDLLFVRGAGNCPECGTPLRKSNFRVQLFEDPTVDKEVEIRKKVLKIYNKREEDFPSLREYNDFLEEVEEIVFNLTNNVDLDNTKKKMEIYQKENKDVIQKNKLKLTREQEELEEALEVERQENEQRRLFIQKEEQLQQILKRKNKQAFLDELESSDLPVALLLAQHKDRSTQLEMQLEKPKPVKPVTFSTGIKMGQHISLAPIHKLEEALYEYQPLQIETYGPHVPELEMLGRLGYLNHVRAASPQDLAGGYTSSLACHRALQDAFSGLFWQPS
Procedure, shortened: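 Jurkat cells received test compound at 0.1 or 1 μM for 16 h, 0.1 μM for 0.5–24 h, or a concentration series for 6 h. Other arms were pretreated 2 h with MG132, MLN-4924, parent CDK7 inhibitor or VHL ligand, or used VHL-knockout Jurkat (6 h). Blots: RIPA lysis, 4–20% SDS-PAGE, nitrocellulose, anti-CDK7 1:1000, β-actin 1:5000, IRDye secondaries. Mean ± SEM of three biological replicates.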

Chain of CDK7/Cyclin H/MNAT1 (P50613 whole entry): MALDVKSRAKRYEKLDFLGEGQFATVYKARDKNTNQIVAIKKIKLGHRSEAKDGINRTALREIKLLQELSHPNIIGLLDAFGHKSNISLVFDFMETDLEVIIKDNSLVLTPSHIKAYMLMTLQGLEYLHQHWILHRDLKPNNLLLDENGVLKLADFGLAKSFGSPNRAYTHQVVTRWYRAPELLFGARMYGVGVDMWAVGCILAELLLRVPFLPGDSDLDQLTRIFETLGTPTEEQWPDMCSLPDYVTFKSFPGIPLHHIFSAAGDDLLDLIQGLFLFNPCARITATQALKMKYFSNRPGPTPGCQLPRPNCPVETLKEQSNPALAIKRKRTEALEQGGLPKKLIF
Chain of CDK7/Cyclin H/MNAT1 (P51946 whole entry partner): as the sequence (P51946 whole entry partner) above
Chain of CDK7/Cyclin H/MNAT1 (P51948 whole entry partner): as the sequence (P51948 whole entry partner) above

Row | Compound | IC50 (CDK7/Cyclin H/MNAT1) [nM] | CDK7 degradation (in words) (CDK7) | IC50 (CDK7/Cyclin H/MNAT1; read-out: IC50 (CDK7 binding affinity, Table 2), VHL-based compounds, Adapta Eu kinase assay, Km ATP) [nM]
1 | CN(C)C[C@@H](NC(=O)N1Cc2c(NC(=O)c3ccc(C(=O)NCCCC#Cc4cccc5c4C(=O)N(C4CCC(=O)NC4=O)C5=O)cc3)n[nH]c2C1(C)C)c1ccccc1 (stereo partly drawn) [Compound 8, N1-(5-(((S)-2-(dimethylamino)-1-phenylethyl)carbamoyl)-6,6-dimethyl-1,4,5,6-tetrahydropyrrolo[3,4-c]pyrazol-3-yl)-N4-(5-(2-(2,6-dioxopiperidin-3-yl)-1,3-dioxoisoindolin-4-yl)pent-4-yn-1-yl)terephthalamide] | 6.9 |  | 
2 | CC(=O)N[C@H](C(=O)N1C[C@H](O)C[C@H]1C(=O)N[C@@H](C)c1ccc(-c2scnc2C(=O)NCCCCCNC(=O)c2ccc(C(=O)Nc3n[nH]c4c3CN(C(=O)N[C@H](CN(C)C)c3ccccc3)C4(C)C)cc2)cc1)C(C)(C)C [Compound 22, N1-(5-(5-(4-((S)-1-((2S,4R)-1-((S)-2-acetamido-3,3-dimethylbutanoyl)-4-hydroxypyrrolidine-2-carboxamido)ethyl)phenyl)thiazole-4-carboxamido)pentyl)-N4-(5-(((S)-2-(dimethylamino)-1-phenylethyl)carbamoyl)-6,6-dimethyl-1,4,5,6-tetrahydropyrrolo[3,4-c]pyrazol-3-yl)terephthalamide] |  | moderate reduction of CDK7 protein levels | 
3 | N1-(5-(((R)-2-(dimethylamino)-1-phenylethyl)carbamoyl)-6,6-dimethyl-1,4,5,6-tetrahydropyrrolo[3,4-c]pyrazol-3-yl)-N4-((S)-14-((2S,4R)-4-hydroxy-2-(((S)-1-(4-(4-methylthiazol-5-yl)phenyl)ethyl)carbamoyl)pyrrolidine-1-carbonyl)-15,15-dimethyl-12-oxo-3,6,9-trioxa-13-azahexadecyl)terephthalamide [Compound 16] |  |  | 13.7
4 | Cc1ncsc1-c1ccc([C@H](C)NC(=O)[C@@H]2C[C@@H](O)CN2C(=O)[C@@H](NC(=O)CCNC(=O)c2ccc(C(=O)Nc3n[nH]c4c3CN(C(=O)N[C@H](CN(C)C)c3ccccc3)C4(C)C)cc2)C(C)(C)C)cc1 [Compound 10, N1-(5-(((S)-2-(dimethylamino)-1-phenylethyl)carbamoyl)-6,6-dimethyl-1,4,5,6-tetrahydropyrrolo[3,4-c]pyrazol-3-yl)-N4-(3-(((S)-1-((2S,4R)-4-hydroxy-2-(((S)-1-(4-(4-methylthiazol-5-yl)phenyl)ethyl)carbamoyl)pyrrolidin-1-yl)-3,3-dimethyl-1-oxobutan-2-yl)amino)-3-oxopropyl)terephthalamide] |  | moderate degradation | 

Further lines, with some results ahead:

Row | IC50 (CDK7/Cyclin H/MNAT1) [nM] | Compound | CDK7 degradation (in words) (CDK7) | IC50 (CDK7/Cyclin H/MNAT1; read-out: IC50 (CDK7 binding affinity, Table 2), VHL-based compounds, Adapta Eu kinase assay, Km ATP) [nM]
5 | 13.4 | Cc1ncsc1-c1ccc(CNC(=O)C2CC(O)CN2C(=O)C(NC(=O)C2(F)CC2)C(C)(C)C)c(OCCOCCOCCNC(=O)c2ccc(C(=O)Nc3n[nH]c4c3CN(C(=O)N[C@H](CN(C)C)c3ccccc3)C4(C)C)cc2)c1 (stereo partly drawn) [Compound 21, N1-(5-(((S)-2-(dimethylamino)-1-phenylethyl)carbamoyl)-6,6-dimethyl-1,4,5,6-tetrahydropyrrolo[3,4-c]pyrazol-3-yl)-N4-(2-(2-(2-(2-((1-(2-(1-fluorocyclopropane-1-carboxamido)-3,3-dimethylbutanoyl)-4-hydroxypyrrolidine-2-carboxamido)methyl)-5-(4-methylthiazol-5-yl)phenoxy)ethoxy)ethoxy)ethyl)terephthalamide] | moderate reduction of CDK7 protein levels | 
6 | 7.6 | Cc1ncsc1-c1ccc([C@H](C)NC(=O)[C@@H]2C[C@@H](O)CN2C(=O)[C@@H](NC(=O)CCOCCOCCNC(=O)c2ccc(C(=O)Nc3n[nH]c4c3CN(C(=O)N[C@H](CN(C)C)c3ccccc3)C4(C)C)cc2)C(C)(C)C)cc1 [Compound 15, N1-(5-(((S)-2-(dimethylamino)-1-phenylethyl)carbamoyl)-6,6-dimethyl-1,4,5,6-tetrahydropyrrolo[3,4-c]pyrazol-3-yl)-N4-(2-(2-(3-(((S)-1-((2S,4R)-4-hydroxy-2-(((S)-1-(4-(4-methylthiazol-5-yl)phenyl)ethyl)carbamoyl)pyrrolidin-1-yl)-3,3-dimethyl-1-oxobutan-2-yl)amino)-3-oxopropoxy)ethoxy)ethyl)terephthalamide] |  | 
